Laboratory results taken from BindingDB's records for doi:10.1016/j.bmcl.2013.07.029 (Vanderbilt University Medical Center, 2013).

Biological target: Metabotropic glutamate receptor 1 (Homo sapiens, UniProt Q13255)
Assay: Negative allosteric modulation of human mGlu1 receptor expressed in HEK293A TREx cells assessed as calcium flux after 45 mins
Procedure, shortened: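 HEK293A TREx cells stably expressing human mGlu1 were induced overnight with 50 ng/mL tetracycline at 37 °C. Ten-point 1:3 compound series were added for 2.3 min, then an EC20 of glutamate, then an EC80 of glutamate 1.9 min later. Ca2+ flux was read for 1.7 min. Values are the average of n ≥ 3.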

Sequence of Metabotropic glutamate receptor 1 (Q13255 whole entry): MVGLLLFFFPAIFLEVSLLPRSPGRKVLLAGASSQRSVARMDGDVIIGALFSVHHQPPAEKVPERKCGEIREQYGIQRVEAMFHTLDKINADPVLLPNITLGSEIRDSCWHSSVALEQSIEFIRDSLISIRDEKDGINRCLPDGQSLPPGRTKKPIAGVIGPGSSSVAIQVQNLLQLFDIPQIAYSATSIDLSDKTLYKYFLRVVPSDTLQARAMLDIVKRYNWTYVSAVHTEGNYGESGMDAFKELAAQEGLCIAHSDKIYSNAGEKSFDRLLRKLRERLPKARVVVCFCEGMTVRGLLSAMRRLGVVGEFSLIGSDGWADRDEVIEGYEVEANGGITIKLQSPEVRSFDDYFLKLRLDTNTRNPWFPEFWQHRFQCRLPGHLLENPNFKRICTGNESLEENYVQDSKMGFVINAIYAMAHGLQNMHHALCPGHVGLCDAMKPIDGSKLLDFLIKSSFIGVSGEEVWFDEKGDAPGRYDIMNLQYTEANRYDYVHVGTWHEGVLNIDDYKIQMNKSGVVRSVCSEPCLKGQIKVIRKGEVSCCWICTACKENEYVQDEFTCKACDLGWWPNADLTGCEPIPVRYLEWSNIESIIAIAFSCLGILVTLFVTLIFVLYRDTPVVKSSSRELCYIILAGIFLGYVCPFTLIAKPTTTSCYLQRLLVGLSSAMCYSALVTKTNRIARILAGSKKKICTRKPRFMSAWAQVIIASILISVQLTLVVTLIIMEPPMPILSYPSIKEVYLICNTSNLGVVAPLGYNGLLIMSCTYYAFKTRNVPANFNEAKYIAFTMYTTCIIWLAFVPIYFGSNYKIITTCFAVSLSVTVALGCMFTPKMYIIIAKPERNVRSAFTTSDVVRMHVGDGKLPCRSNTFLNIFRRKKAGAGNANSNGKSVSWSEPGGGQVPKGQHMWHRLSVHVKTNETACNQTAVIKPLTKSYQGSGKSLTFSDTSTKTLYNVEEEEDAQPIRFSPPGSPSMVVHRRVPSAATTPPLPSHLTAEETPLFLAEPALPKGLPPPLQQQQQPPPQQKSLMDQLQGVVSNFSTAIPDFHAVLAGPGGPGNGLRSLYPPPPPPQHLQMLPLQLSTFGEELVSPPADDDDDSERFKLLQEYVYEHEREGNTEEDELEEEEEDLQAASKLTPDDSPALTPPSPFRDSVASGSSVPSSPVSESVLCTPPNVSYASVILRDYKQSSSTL

IC50	Structure (SMILES)
> 31.6 µM	CC(C)(C)C(=O)N1C[C@@H]2CN(c3ccccn3)C[C@@H]2C1
> 31.6 µM	CC(C)(C)CC(=O)N1C[C@@H]2CN(c3ccccn3)C[C@@H]2C1
